According to ChEMBL document CHEMBL4041529, “Structure-Guided Design of EED Binders Allosterically Inhibiting the Epigenetic Polycomb Repressive Complex 2 (PRC2) Methyltransferase” (J Med Chem, 2017):

Columns and labels:
[1] = biological target: T1, Polycomb protein EED (Homo sapiens, UniProt O75530); assay: Inhibition of human PRC2-EED (76 to 441 residues) expressed in Escherichia coli BL21 (DE3) using histone H3[21 to 44, K27MeO] as substrate and SAM as co-factor measured after 2 hrs by LC-MS/MS method
T1 sequence (O75530 whole entry, the tested form may be a part): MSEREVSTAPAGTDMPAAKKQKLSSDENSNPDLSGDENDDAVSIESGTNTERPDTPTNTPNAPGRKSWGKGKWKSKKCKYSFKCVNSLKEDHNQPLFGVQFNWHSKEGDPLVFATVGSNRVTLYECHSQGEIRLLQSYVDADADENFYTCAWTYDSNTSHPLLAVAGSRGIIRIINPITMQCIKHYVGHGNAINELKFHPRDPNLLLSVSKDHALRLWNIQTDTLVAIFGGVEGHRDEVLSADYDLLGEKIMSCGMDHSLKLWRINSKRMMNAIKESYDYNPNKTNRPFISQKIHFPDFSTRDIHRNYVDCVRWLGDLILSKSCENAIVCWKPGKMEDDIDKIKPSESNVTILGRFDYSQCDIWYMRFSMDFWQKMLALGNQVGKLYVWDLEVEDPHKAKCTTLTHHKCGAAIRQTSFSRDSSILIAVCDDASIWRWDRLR

[2] = Dissociation constant, pKa of the compound by electrophoresis/potentiometric method; format: physicochemical
[3] = biological target: T1, Polycomb protein EED; assay: Inhibition of EED in human G401 cells assessed as reduction in H3K27 methylation measured after 48 hrs by ELISA method; format: cell-based
How it was run: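 G-401 rhabdoid cells at 37 °C, 5% CO2 were seeded, grown 24 h, then given serial dilutions for 48 h against a matched DMSO control. Cells were PBS-washed, lysed in 0.4 N HCl for 30 min at 4 °C and neutralized. Lysate was coated overnight at 4 °C, blocked with TBST/5% BSA, then probed with antibody and ECL. H3K27Me3 was normalized to H3, and IC50 came from a dose-response fit.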

[4] = test system: Pfeiffer; assay: Antiproliferative activity against human Pfeiffer cells harboring EZH2 mutant measured after 6 days by CellTiter-Glo assay; format: functional, cell-based; details: for EC50: 144 h
How it was run: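 Exponentially growing Pfeiffer B-lymphocyte cells were exposed to compound for 6 days. Growth was read by CellTiter-Glo luminescence. Percent inhibition was taken versus a DMSO control, and IC50 was obtained by curve fitting.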

[5] = biological target: T1, Polycomb protein EED; assay: Binding affinity to human methionine-13Cepsilon-methyl labeled PRC2-EED (76 to 441 residues) expressed in Escherichia coli BL21 (DE3) by 2D NMR method
How it was run: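 2D [13C,1H]-HSQC at 600 MHz, 296 K, on 40 μM selectively methionine-13Cε-methyl-labeled EED76–441 in 25 mM d-Tris pH 8, 150 mM NaCl, 2 mM d-DTT, 10% D2O. The protein was titrated with increasing ligand, and KD was derived from the chemical shift perturbations.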

SMILES | IC50 [1] | pKa [2] | IC50 [3] | further results
c1ccc(CC2CCCNC2)cc1 (centres undefined) | > 500 µM | – | – | –
NC(=O)N1CCCC(Cc2cccc3ccoc23)C1 (centres undefined) | 174 µM | – | – | –
COc1cc(CC2CCCNC2)ccc1F (centres undefined) | 119 µM | – | – | –
c1cc(CC2CCCNC2)c2ccoc2c1 (centres undefined) | 40 µM | 9.8 | – | –
CC(C)c1nc(N)n2c1CCC(Cc1cccc3c1OCO3)C2 (centres undefined) | 0.43 µM | – | 2 µM | Activity [4]: Dose-dependent effect; EC50 [4]: 3.4 µM
Nc1ncc2n1CC(Cc1cccc3c1OCO3)CC2 (centres undefined) | 1.3 µM | 9.2 | 1 µM | –
CC(C)c1nc(N)n2c1CCC(Cc1ccccc1F)C2 (centres undefined) | 7.9 µM | – | – | –
COc1ccc(F)c(CC2CCc3c(C(C)C)nc(N)n3C2)c1 (centres undefined) | 1.3 µM | – | 2.9 µM | EC50 [4]: 4.4 µM
Nc1ncc2n1CC(Cc1cccc3occc13)CC2 (centres undefined) | 2.7 µM | – | 12.4 µM | –
COc1ccc(CC2CCCNC2)cc1 (centres undefined) | > 500 µM | – | – | –
COc1cccc(CC2CCCNC2)c1 (centres undefined) | 95 µM | 9.9 | – | Kd [5]: 32 µM
N=C(N)N1CCCC(Cc2cccc3ccoc23)C1 (centres undefined) | 2.8 µM | – | 2.5 µM | –
c1cc(CC2CCCNC2)c2c(c1)OCO2 (centres undefined) | 35 µM | – | – | –
N=C(N)N1CCCC(Cc2cccc3occc23)C1 (centres undefined) | 2.1 µM | > 11 | 2.5 µM | –
N=C(N)N1CCCC(Cc2cccc3c2OCO3)C1 (centres undefined) | 3.9 µM | > 11 | 1.6 µM | –
c1cc(CC2CCCNC2)c2occc2c1 (centres undefined) | 95 µM | – | – | –
COc1cccc(CC2CCCN(C(=N)N)C2)c1 (centres undefined) | 43 µM | > 11 | – | –
